Source: PubChem BioAssay (several laboratories)
Only a selection was taken, and hits are over-represented in it overall.
T cell HTS: T cell immune modulators affecting CD8 T cell-vesicle binding | 2C CD8+ T cell-vesicle binding, flow cytometry; stronger effect = lower value | response (vesicle binding), % at 7 µM | actives 0.068% (n = 330,000) | AID 2052;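 active means response, share of CD8 T cells binding vesicles, and their 90th percentile fluorescence all below set limits, cut at about 80% in these data, passing the limit was not always enough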;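 further: values below 100% mean blocked vesicle binding to the CD8+ T cells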
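Incubation: binding step 1.5 h, 37 °C, antibody labelling 20 min, ice; system: murine 2C transgenic CD8+ T lymphocytes; technique: cytometric PE anti-B7-1 and Alexa647 anti-CD8 signals after 1% paraformaldehyde fixation; also added: QL9-charged Drosophila Ld/ICAM-1/B7-1 vesicles; control set: naked versus QL9-loaded vesicles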
ALR inh: human ALR oxidase inhibition via reduced H2O2; P55789; purified ALR, DTT oxidation, H2O2 HRP-luminol luminescence; inhibition, % (concentration not given with the values); actives 3.8% (n = 290,000);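 active means mean replicate inhibition above about 79%, with every replicate also reaching it, limit read from the data; inconclusive means only one of the two criteria met; inactive means mean below limit and not every replicate reaching it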
Target sequence (P55789 whole entry, looked up): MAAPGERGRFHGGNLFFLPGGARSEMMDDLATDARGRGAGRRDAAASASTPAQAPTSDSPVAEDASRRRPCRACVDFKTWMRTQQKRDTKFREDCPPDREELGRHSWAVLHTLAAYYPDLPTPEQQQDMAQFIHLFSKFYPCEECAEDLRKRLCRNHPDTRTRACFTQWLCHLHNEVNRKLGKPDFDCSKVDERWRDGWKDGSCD
Glyco luc inh: blocks N-linked glycosylation in D54 reporter cells; D54 ERlucT glycosylation luciferase reporter, 24 h; percent of 100 nM tunicamycin response; reporter increase, % at 12.5 µM; actives 0.23% (n = 360,000);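 active means mean luciferase reporter signal, scaled so untreated is 0 and the glycosylation-blocking control 100, at or above a set limit in every replicate; inconclusive means mean reaches the limit but not every replicate does; inactive means mean below the limit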;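 further: luciferase carries N-glycosylation sites so blocking glycosylation raises the light; 0% = median of neutral control wells and 100% = median of 100 nM tunicamycin wells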
An asterisk follows results filed as active; ? = inconclusive; / = no result given.

SMILES	T cell HTS	ALR inh	Glyco luc inh
COc1ccc(Cl)cc1NC(=O)CSc1sc2c(O)cc(=O)[nH]c2c1C#N	206	99*	-2
O=C(O)C1Nc2c(cccc2C(F)(F)F)C2C=CCC12 (configuration not stated)	173	-29	/
O=C(Cn1ccc(C(F)(F)F)n1)N/N=C/c1ccc2c(c1)OCO2	674	-2	7
COC(=O)c1cn(C(=O)c2cc(Cl)ccc2Cl)c2ccccc12	194	-6	4
COc1ccc(N2CCN(C(=O)c3c(Cl)cnn3C)CC2)cc1	216	99*	2
Cc1cc(Cl)ccc1OCCCC(=O)OCC(=O)Nc1cccc(S(N)(=O)=O)c1	458	/	2
Cc1ccc(CNCCCn2cnc3c(OCc4ccccc4)ncnc32)o1	/	/	0
Cc1ccc(CNC(=O)CSc2nccn(-c3ccc(C)c(F)c3)c2=O)cc1	609	98*	3
COc1cc(C=C2C(=O)c3ccccc3C2=O)cc(OC)c1	211	/	1
NC(=O)c1nnsc1-c1ccco1	/	/	1
Cc1ccc(C(=O)N2CCN=C2SCc2ccc([N+](=O)[O-])cc2)cc1	268	99*	2
Cc1nc2cc(Oc3nc(NCCN(C)C)nc4ccsc34)ccc2s1	/	/	-2
Cc1ccc(NC(=O)CN(C)C(=O)C2COc3ccccc3O2)cc1 (configuration not stated)	306	2	1
O=C(COc1ccccc1)NCC(c1ccco1)N1CCCCC1 (configuration not stated)	178	3	1
CCOc1ccc(CNC(=O)CS(=O)(=O)Cc2nc(-c3ccc(OC)cc3)oc2C)cc1	484	42	0
O=C(Nc1cccc2ccccc12)c1ccc([N+](=O)[O-])o1	148	-23	27*
CN(C)c1ccc(-c2nc3cc(N)ccc3o2)cc1	121	99*	-19
Cc1ccc(NC(=O)CSc2nc3c(c(=O)[nH]2)CCC3)cc1C	247	18	2
COC(=O)CSc1nc2ccc(N)cc2s1	240	99*	1
O=C1CCC(C(=O)Nc2ccccc2N2CCOCC2)=NN1	184	19	3
Cc1nc(C(=O)N2CCCC(N3CCN(c4ccc(F)cc4)CC3)C2)cs1 (configuration not stated)	/	/	0
O=C(c1cccc2ccccc12)N1CCN=C1SCc1ccc([N+](=O)[O-])cc1	220	98*	5
O=C(c1ccc(CS(=O)Cc2ccc(Cl)cc2)o1)N1CCN(c2ccccn2)CC1 (configuration not stated)	841	-3	2
Nc1ccc(Cc2ccc(N)c(C(=O)O)c2)cc1C(=O)O	240	4	4
Cc1ccc(O)c(-c2cc(-c3ccccc3C)[nH]n2)c1	/	/	0
SMILES	T cell HTS	ALR inh	Glyco luc inh
Nc1nnc(SCC(=O)N2CCN(c3ccccc3)CC2)n1-c1ccccc1	246	98*	-1
Cc1ccc(NC(=O)NNS(=O)(=O)c2ccc(Br)cc2)cc1	234	-7	3
O=C(CCn1cnc(-c2ccccc2)c1-c1ccccc1)N/N=C/c1ccc(O)cc1	170	89*	6
O=C(c1cc(-c2ccccc2O)on1)N1CCCCCC1	468	/	-4
COc1ccc(-n2nc(C(=O)O)nc2-c2ccccc2)cc1	514	100*	2
COCCNC(=O)C1CCCN(C(=O)c2cc(-c3ccccc3)cs2)CC1 (configuration not stated)	/	/	0
COCCn1c(SCC(=O)Nc2cccc(F)c2)nc2c(c1=O)SCC2	425	99*	5
O=C(CSc1ccc(F)cc1)Nc1ccc2c(c1)C(=O)NC2=O	148	-5	2
CCc1nnc(NC(=O)c2cccc(S(=O)(=O)N(C)c3ccccc3)c2)s1	422	-11	3
COc1cc(OC)cc(C(=O)NC(C)CCc2ccccc2)c1 (configuration not stated)	153	4	-1
Cc1sc(NC(=O)CSC2=NCCS2)nc1-c1ccccc1	596	99*	3
O=S(=O)(NCc1ccccc1)c1cccc2nonc12	280	99*	0
CCCOc1ccccc1OCC(=O)Nc1cccc(S(=O)(=O)NC2=NCCC2)c1	/	/	1
CN(C)C1(CNC(=O)C2CCN(S(=O)(=O)c3c(Cl)cccc3Cl)CC2)CCCCC1	403	-1	-3
CN(c1ccccc1)c1ccc(/C=C/[N+](=O)[O-])cc1	374	/	-20
CCc1cccc(C)c1NC(=O)c1cc(=O)[nH]c2ccc(S(=O)(=O)N3CCOCC3)cc12	163	-2	-1
CCN(CC)c1ccc(NC(=O)c2ccc(S(=O)(=O)N3CCOCC3)cc2)cc1	482	/	2
COc1ccc(/C=C(/NC(=O)/C=C/c2ccccc2)C(=O)NCCCCCC(=O)O)cc1	576	3	0
O=C(CCC(=O)OCC(=O)c1ccc([N+](=O)[O-])cc1)NC1CCCCC1	370	80*	-1
Cc1oc(-c2ccccc2)cc1C(=O)Nc1cccc(C(=O)O)c1	382	84*	-1
Cc1ccc(NC(=O)CSc2nc(O)c(Cc3ccccc3)c(=O)n2-c2ccccc2)cc1	285	99*	0
CC(=O)Nc1cccc(NC(=O)CSc2n[nH]c(-c3ccccc3)n2)c1	397	8	1
O=C(NCC(c1cccnc1)N1CCOCC1)c1ccco1 (configuration not stated)	166	-3	1
COC1=CC(=Cc2c(N)n3nc(CC(=O)N4CCCCC4)sc3nc2=O)C=C(OC)C1=O	323	5	-1
Cc1cccc(NC(=O)CNC(=O)[C@H]2O[C@@H](n3ccc(=O)[nH]c3=O)[C@H](O)[C@@H]2O)c1C	/	/	2
NC(=O)N/N=C/c1sc(N2CCCCC2)nc1-c1cccs1	160	97*	7
CCOc1ccc(C(Nc2ccc(C)cc2)P2(=O)OCCCO2)cc1 (configuration not stated)	268	?	1
Cc1cccc(CN2CCN(C3CN(Cc4ccc([N+](=O)[O-])cc4)S(=O)(=O)C3)CC2)c1 (configuration not stated)	/	/	0
CN(C)c1ccc2nc3ccc(=O)cc-3sc2c1	/	/	-8
O=C(CSc1nnc(NC(=O)c2c(F)cccc2F)s1)NC1CCCCC1	771	1	1
